Test results from ChEMBL document CHEMBL5329184, “Design, synthesis, electrochemistry and anti-trypanosomatid hit/lead identification of nitrofuranylazines” (RSC Med Chem, 2023).

What was measured:
in vitro [1] = details: monkey, Vero cells
Leishmania major [2] = experiment: Antileishmanial activity against Leishmania major IR-173 amastigote assessed as inhibition of parasite growth incubated for 72 hrs by resazurin staining based analysis; details: IR-173, 72 h
Leishmania major [3] = experiment: Antileishmanial activity against Leishmania major IR-173 promastigotes assessed as inhibition of parasite growth incubated for 48 hrs by resazurin staining based analysis; type: functional, organism-based; details: IR-173, 48 h
In short: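 Logarithmic-phase promastigotes (1.25 × 10^6 cells per mL) grown in supplemented M199 with 10% FBS, pH 7.3–7.4, 26 °C. […] 48 h at 26 °C, then resazurin 24 h in the dark. Absorbance 570 minus 600 nm. IC50 by non-linear regression, mean ± SD of three biological replicates.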

THP-1 = experiment: cells; type: functional, cell-based; details: Homo sapiens, THP-1, 72 h
Leishmania donovani [4] = experiment: Antileishmanial activity against Leishmania donovani MHOM/IN/95/9515 promastigotes assessed as inhibition of parasite growth incubated for 48 hrs by resazurin staining based analysis; type: functional, organism-based; details: MHOM/IN/95/9515, 48 h
Trypanosoma cruzi [5] = experiment: Selectivity index, ratio of IC50 for antitrypanosomal activity against Trypanosoma cruzi epimastigote assessed as parasite growth inhibition to IC50 for antitrypanosomal activity against Trypanosoma cruzi trypomastigotes assessed as parasite growth inhibition; type: functional
in vitro [6] = details: monkey, Vero cells; remark: listed apart in the source
Leishmania donovani [7] = experiment: Antileishmanial activity against Leishmania donovani MHOM/IN/95/9515 amastigote assessed as inhibition of parasite growth incubated for 72 hrs by resazurin staining based analysis; details: MHOM/IN/95/9515, 72 h
[8] = Selectivity index, ratio of IC50 for cytotoxicity against African green monkey Vero cells assessed as inhibition of cell growth to IC50 for antitrypanosomal activity against Trypanosoma cruzi trypomastigotes assessed as parasite growth inhibition; type: toxicity, cell-based; details: read-out: Ratio IC50
[9] = Selectivity index, ratio of IC50 for cytotoxicity against human THP-1 cells assessed as inhibition of cell growth to IC50 for antitrypanosomal activity against Trypanosoma cruzi trypomastigotes assessed as parasite growth inhibition; type: functional
Trypanosoma cruzi [10] = experiment: Antitrypanosomal activity against Trypanosoma cruzi epimastigotes assessed as parasite growth inhibition incubated for 48 hrs by resazurin staining based analysis; type: functional, organism-based
Trypanosoma cruzi [11] = experiment: Antitrypanosomal activity against bloodstream Trypanosoma cruzi trypomastigotes infected in African green monkey Vero cells assessed as parasite growth inhibition incubated for 48 hrs by resazurin assay
[12] = Selectivity index, ratio of IC50 for cytotoxicity against African green monkey Vero cells assessed as inhibition of cell growth to IC50 for antitrypanosomal activity against Trypanosoma cruzi epimastigotes assessed as parasite growth inhibition; type: toxicity, cell-based; details: read-out: Ratio IC50
in vitro [13] = details: monkey, Vero cells; remark: listed apart in the source
Leishmania major [14] = experiment: Selectivity index, ratio of IC50 for antileishmanial activity against Leishmania major IR-173 promastigotes assessed as inhibition of parasite growth to IC50 for antileishmanial activity against Leishmania major IR-173 amastigote assessed as inhibition of parasite growth; type: functional
in vitro [15] = details: monkey, Vero cells; remark: listed apart in the source
Leishmania donovani [16] = experiment: Selectivity index, ratio of IC50 for antileishmanial activity against Leishmania donovani MHOM/IN/95/9515 promastigotes assessed as inhibition of parasite growth to IC50 for antileishmanial activity against Leishmania donovani MHOM/IN/95/9515 amastigote assessed as inhibition of parasite growth; type: functional
[17] = Selectivity index, ratio of IC50 for cytotoxicity against human THP-1 cells assessed as inhibition of cell growth to IC50 for antileishmanial activity against Leishmania donovani MHOM/IN/95/9515 amastigote assessed as inhibition of parasite growth; type: functional

SMILES	IC50 (THP-1)	IC50 (Trypanosoma cruzi [10])	IC50 (Trypanosoma cruzi [11])	selectivity ratio (in vitro [1])	IC50 (Leishmania major [2])	IC50 (Leishmania major [3])	IC50 (Leishmania donovani [4])	Ratio IC50 (Trypanosoma cruzi [5])	selectivity ratio (in vitro [6])	IC50 (Leishmania donovani [7])	selectivity ratio [8]	Ratio IC50 [9]	selectivity ratio [12]	selectivity ratio (in vitro [13])	Ratio IC50 (Leishmania major [14])	selectivity ratio (in vitro [15])	Ratio IC50 (Leishmania donovani [16])	Ratio IC50 [17]
Cc1ccc(/C=N/N=C/c2ccc([N+](=O)[O-])o2)cc1	> 100 µM	3.69 µM	4.04 µM	238	> 10 µM	0.42 µM	0.76 µM	0.91	132	> 10 µM	25	25	27					
O=[N+]([O-])c1ccc(/C=N/N=C/c2ccc(Cl)cc2)o1	> 100 µM	2.41 µM	3.05 µM	238	2.47 µM	0.42 µM	0.67 µM	0.79	149	> 10 µM	33	33	41	40	0.17			
O=[N+]([O-])c1ccc(/C=N/N=C/c2ccc(OCc3ccccc3)cc2)o1	> 100 µM	95.2 µM	> 10 µM	222	> 10 µM	0.45 µM	1.61 µM		62	0.25 µM			1			400	6.44	400
O=[N+]([O-])c1ccc(/C=N/N=C/c2ccc(F)cc2)o1	63.4 µM	3.56 µM	1.95 µM	65	3.69 µM	0.73 µM	1.18 µM	1.83	40	> 10 µM	24	51	13	13	0.2			
O=[N+]([O-])c1ccc(/C=N/N=C/c2ccc(Br)cc2)o1	> 100 µM	46.1 µM	> 10 µM	133	0.63 µM	0.75 µM	3.56 µM		28	6.41 µM			2	159	1.19	16	0.56	16
O=[N+]([O-])c1ccc(/C=N/N=C/c2ccc(O)cc2)s1	22.9 µM	> 10 µM	3.04 µM	15	> 10 µM	2.22 µM	1.66 µM		20	0.34 µM	11	8				97	4.88	67
C(=N\N=C\c1ccco1)/c1ccc(OCc2ccccc2)cc1		> 10 µM	> 10 µM		> 10 µM	> 10 µM	> 10 µM			> 10 µM								
NC(=O)N/N=C/c1ccc([N+](=O)[O-])o1 [NITROFURAZONE]	> 100 µM	7.83 µM	2.23 µM	54	> 10 µM	1.85 µM	1.85 µM	3.5	54	1.69 µM	45	45	13			59	1.09	
O=C1OCCN1/N=C/c1ccc([N+](=O)[O-])o1 [FURAZOLIDONE]					5.61 µM	0.34 µM	0.28 µM			2.7 µM								
O=[N+]([O-])c1ccc(/C=N/N=C/c2ccc(F)cc2)s1	> 100 µM	> 10 µM	6.56 µM	26	> 10 µM	3.79 µM	2 µM		50	> 10 µM	15	15						
O=Cc1ccc([N+](=O)[O-])o1	80.9 µM	> 10 µM	> 10 µM	2	5.6 µM	7.94 µM	> 10 µM			2.68 µM				3	1.42			30

Continued, in another order:

IC50 (THP-1)	IC50 (Trypanosoma cruzi [10])	IC50 (Trypanosoma cruzi [11])	SMILES	selectivity ratio (in vitro [1])	IC50 (Leishmania major [2])	IC50 (Leishmania major [3])	IC50 (Leishmania donovani [4])	Ratio IC50 (Trypanosoma cruzi [5])	selectivity ratio (in vitro [6])	IC50 (Leishmania donovani [7])	selectivity ratio [8]	Ratio IC50 [9]	selectivity ratio [12]	selectivity ratio (in vitro [13])	Ratio IC50 (Leishmania major [14])	selectivity ratio (in vitro [15])	Ratio IC50 (Leishmania donovani [16])	Ratio IC50 [17]
> 100 µM			O=[N+]([O-])c1ccc(/C=N/N=C/c2ccc(OCc3ccccc3)cc2)s1	23	> 10 µM	4.39 µM												
	> 10 µM	> 10 µM	O=[N+]([O-])c1ccc(/C=N/N=C/c2ccco2)cc1		> 10 µM	> 10 µM	> 10 µM			> 10 µM								
16.8 µM	2.63 µM	0.78 µM	O=[N+]([O-])c1ccc(/C=N/N=C/c2ccc([N+](=O)[O-])o2)cc1	17	7.9 µM	0.7 µM	0.7 µM	3.37	17	0.53 µM	15	21	4	1	0.09	22	1.32	32
> 100 µM	9.21 µM	2.5 µM	O=[N+]([O-])c1ccc(/C=N/N=C/c2ccccc2)s1	29	> 10 µM	1.43 µM	0.93 µM	3.68	45	7.26 µM	17	40	5			6	0.13	14
> 100 µM	7.66 µM	2.31 µM	O=[N+]([O-])c1ccc(/C=N/N=C/c2ccccc2)o1	14	> 10 µM	1.19 µM	1.45 µM	3.32	11	> 10 µM	7	42	2					
> 100 µM		4.79 µM	O=C(Cn1ccnc1[N+](=O)[O-])NCc1ccccc1 [BENZNIDAZOLE]								21	21						
26.7 µM	> 10 µM	1.62 µM	O=Cc1ccc([N+](=O)[O-])s1	3	> 10 µM	3.75 µM	5.07 µM		2	> 10 µM	8	16						
> 100 µM	4.92 µM	6.14 µM	COc1ccc(/C=N/N=C/c2ccc([N+](=O)[O-])o2)cc1	57	> 10 µM	0.89 µM	1.16 µM	0.8	44	2.28 µM	8	16	10			22	0.51	44
46.2 µM	7.3 µM	1.74 µM	O=[N+]([O-])c1ccc(/C=N/N=C/c2ccc(O)cc2)o1	29	> 10 µM	0.64 µM	1.02 µM	4.2	18	2.7 µM	11	27	3			7	0.38	17
